{"source": "ChEMBL document CHEMBL4002611", "about": "“Discovery of medium ring thiophosphorus based heterocycles as antiproliferative agents” (Bioorg Med Chem Lett, 2017)", "key": {"[1]": {"assay": "Drug metabolism in pH 7.4 PBS buffer assessed as H2S release from compound at 5 mM incubated for 4 days by DNS-Az probe based fluorescence assay", "type": "physicochemical", "settings": "pH 7.4, 96 h, 5000 µM; call rule not given here", "summary_of_the_method": "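H₂S release in solution was measured with an H₂S-specific dansyl azide fluorescent probe after incubation at 37 °C for 4 days, against a blank sample.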"}, "MCF7 [2]": {"tested_on": "MCF7", "assay": "Antiproliferative activity against human MCF7 cells after 4 days by crystal violet staining based spectrophotometric method", "type": "functional, cell-based", "settings": "MCF7, 96 h"}, "SK-OV-3": {"tested_on": "SK-OV-3", "assay": "Antiproliferative activity against human SKOV3 cells after 4 days by crystal violet staining based spectrophotometric method", "type": "functional, cell-based", "settings": "SK-OV-3, 96 h"}, "WI-38": {"tested_on": "WI-38", "assay": "Antiproliferative activity against human WI38 cells after 4 days by crystal violet staining based spectrophotometric method", "type": "ADME, cell-based", "settings": "WI-38, 96 h"}, "MCF7 [3]": {"tested_on": "MCF7", "assay": "Antiproliferative activity against human MCF7 cells after 72 hrs in presence of 10 uM Na2S by MTT assay", "type": "functional, cell-based", "settings": "MCF7, 72 h", "summary_of_the_method": "(§1)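 Na₂S, which forms H₂S immediately in water, was added together with the test compound to MCF7 cells as a single administration. Proliferation was read by MTT assay.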"}, "[4]": {"assay": "Therapeutic index, ratio of IC50 for human WI38 cells to IC50 for human MCF7 cells"}, "MCF7 [5]": {"tested_on": "MCF7", "assay": "Antiproliferative activity against human MCF7 cells after 72 hrs in presence of 1 uM Na2S by MTT assay", "type": "functional, cell-based", "settings": "MCF7, 72 h", "summary_of_the_method": "as §1"}, "MCF7 [6]": {"tested_on": "MCF7", "assay": "Antiproliferative activity against human MCF7 cells after 72 hrs in presence of 100 uM Na2S by MTT assay", "type": "functional, cell-based", "settings": "MCF7, 72 h", "summary_of_the_method": "as §1"}, "[7]": {"assay": "Drug metabolism in human MCF7 cells assessed as H2S release from compound at 400 uM incubated for 5 hrs by confocal microscopic assay", "type": "ADME, cell-based", "settings": "mcf7, 5 h", "summary_of_the_method": "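MCF-7 cells loaded with an H₂S-sensitive fluorescent probe for 2 h at 37 °C, washed, then exposed to H₂S donors for 5 h before confocal imaging. Controls were untreated cells, probe alone, and NaHS.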"}, "[8]": {"assay": "Permeability of the compound by PAMPA", "type": "physicochemical", "settings": "read-out: permeability"}}}
{"smiles": "COc1ccc(P2(=S)Oc3ccc(Br)cc3-c3cc(Br)ccc3O2)cc1", "values": [{"measurement": "H2S released", "setting": "[1]", "value": "Not Active"}, {"measurement": "IC50", "setting": "MCF7 [2]", "value": "> 400", "unit": "µM"}, {"measurement": "IC50", "setting": "SK-OV-3", "value": "> 400", "unit": "µM"}]}
{"smiles": "Cc1ccc(S(=O)(=O)N2c3ccccc3OP2(=S)c2ccccc2)cc1", "note": "(stereo not given)", "values": [{"measurement": "IC50", "setting": "WI-38", "value": 353, "unit": "µM"}, {"measurement": "IC50", "setting": "MCF7 [2]", "value": 181, "unit": "µM"}, {"measurement": "IC50", "setting": "SK-OV-3", "value": 230, "unit": "µM"}]}
{"smiles": "S=P1(c2ccccc2)N[C@@H](c2ccccc2)[C@H](c2ccccc2)N1", "values": [{"measurement": "IC50", "setting": "WI-38", "value": 145, "unit": "µM"}, {"measurement": "IC50", "setting": "MCF7 [2]", "value": 165, "unit": "µM"}, {"measurement": "IC50", "setting": "SK-OV-3", "value": 164, "unit": "µM"}]}
{"smiles": "COc1ccc2c(c1)NP(=S)(c1ccccc1)O2", "note": "(stereo not given)", "values": [{"measurement": "IC50", "setting": "MCF7 [2]", "value": 26.2, "unit": "µM"}, {"measurement": "IC50", "setting": "SK-OV-3", "value": 24.1, "unit": "µM"}]}
{"smiles": "S=P1(c2ccccc2)NCc2ccccc2N1", "note": "(stereo not given)", "values": [{"measurement": "IC50", "setting": "WI-38", "value": 173, "unit": "µM"}, {"measurement": "IC50", "setting": "MCF7 [2]", "value": "> 400", "unit": "µM"}, {"measurement": "IC50", "setting": "SK-OV-3", "value": "> 400", "unit": "µM"}]}
{"smiles": "S=P1(c2ccc(Oc3ccccc3)cc2)Nc2ccccc2CO1", "note": "(stereo not given)", "values": [{"measurement": "IC50", "setting": "WI-38", "value": 108, "unit": "µM"}, {"measurement": "IC50", "setting": "MCF7 [2]", "value": 29.4, "unit": "µM"}, {"measurement": "IC50", "setting": "SK-OV-3", "value": 48.4, "unit": "µM"}]}
{"smiles": "S=P1(c2ccccc2)OCc2ccccc2CO1", "values": [{"measurement": "IC50", "setting": "WI-38", "value": 134, "unit": "µM"}, {"measurement": "IC50", "setting": "MCF7 [2]", "value": "> 400", "unit": "µM"}, {"measurement": "IC50", "setting": "SK-OV-3", "value": 51.2, "unit": "µM"}]}
{"smiles": "S=P1(c2ccc(Oc3ccccc3)cc2)Nc2ccccc2O1", "note": "(stereo not given)", "values": [{"measurement": "IC50", "setting": "WI-38", "value": 125, "unit": "µM"}, {"measurement": "IC50", "setting": "MCF7 [2]", "value": 73.9, "unit": "µM"}, {"measurement": "IC50", "setting": "SK-OV-3", "value": 45.8, "unit": "µM"}]}
{"smiles": "COc1cccc2c1OP(=S)(c1ccccc1)O2", "note": "(stereo not given)", "values": [{"measurement": "IC50", "setting": "WI-38", "value": 40.3, "unit": "µM"}, {"measurement": "IC50", "setting": "MCF7 [2]", "value": 40.7, "unit": "µM"}, {"measurement": "IC50", "setting": "SK-OV-3", "value": 29.7, "unit": "µM"}]}
{"smiles": "COc1ccc2c(c1)NP(=S)(c1ccc(Oc3ccccc3)cc1)O2", "note": "(stereo not given)", "values": [{"measurement": "IC50", "setting": "MCF7 [2]", "value": 32.1, "unit": "µM"}, {"measurement": "IC50", "setting": "SK-OV-3", "value": 27.9, "unit": "µM"}]}
{"smiles": "S=P1(c2ccccc2)Oc2ccc(Br)cc2-c2cc(Br)ccc2O1", "values": [{"measurement": "IC50", "setting": "MCF7 [2]", "value": "> 400", "unit": "µM"}, {"measurement": "IC50", "setting": "SK-OV-3", "value": "> 400", "unit": "µM"}]}
{"smiles": "O=S(=O)(c1ccc(Cl)cc1)N1c2ccccc2OP1(=S)c1ccccc1", "note": "(stereo not given)", "values": [{"measurement": "IC50", "setting": "MCF7 [2]", "value": 107, "unit": "µM"}, {"measurement": "IC50", "setting": "SK-OV-3", "value": 110, "unit": "µM"}]}
{"smiles": "COc1ccc(P2(=S)OC[C@@H]3OC(C)(C)O[C@H]3CO2)cc1", "values": [{"measurement": "IC50", "setting": "WI-38", "value": "> 400", "unit": "µM"}, {"measurement": "H2S released", "setting": "[1]", "value": "Not Active"}, {"measurement": "IC50", "setting": "MCF7 [2]", "value": "> 400", "unit": "µM"}, {"measurement": "IC50", "setting": "SK-OV-3", "value": 374, "unit": "µM"}]}
{"smiles": "S=P1(c2ccccc2)OCC2C3CCC(O3)C2CO1", "note": "(stereo not given)", "values": [{"measurement": "IC50", "setting": "WI-38", "value": "> 400", "unit": "µM"}, {"measurement": "IC50", "setting": "MCF7 [2]", "value": "> 400", "unit": "µM"}, {"measurement": "IC50", "setting": "SK-OV-3", "value": "> 400", "unit": "µM"}]}
{"smiles": "COc1ccc(P2(=S)Oc3ccccc3-c3ccccc3O2)cc1", "values": [{"measurement": "IC50", "setting": "WI-38", "value": 1.38, "unit": "µM"}, {"measurement": "IC50", "setting": "MCF7 [3]", "value": 1.01, "unit": "µM"}, {"measurement": "H2S released", "setting": "[1]", "value": 2, "unit": "µM"}, {"measurement": "Ratio IC50", "setting": "[4]", "value": 2}, {"measurement": "IC50", "setting": "MCF7 [5]", "value": 1.17, "unit": "µM"}, {"measurement": "IC50", "setting": "MCF7 [6]", "value": 1.44, "unit": "µM"}, {"measurement": "IC50", "setting": "MCF7 [2]", "value": "0.76 to 0.82", "unit": "µM"}, {"measurement": "IC50", "setting": "SK-OV-3", "value": 0.76, "unit": "µM"}, {"measurement": "Drug metabolism", "setting": "[7]", "value": "Metabolite_Detected"}]}
{"smiles": "COc1ccc(P2(=S)Oc3ccccc3O2)cc1", "values": [{"measurement": "IC50", "setting": "WI-38", "value": 250, "unit": "µM"}, {"measurement": "IC50", "setting": "MCF7 [2]", "value": 281, "unit": "µM"}, {"measurement": "IC50", "setting": "SK-OV-3", "value": 193, "unit": "µM"}]}
{"smiles": "COc1ccc(P2(=O)Oc3ccccc3-c3ccccc3O2)cc1", "values": [{"measurement": "IC50", "setting": "WI-38", "value": 18.6, "unit": "µM"}, {"measurement": "IC50", "setting": "MCF7 [3]", "value": 52.9, "unit": "µM"}, {"measurement": "IC50", "setting": "MCF7 [5]", "value": 59, "unit": "µM"}, {"measurement": "IC50", "setting": "MCF7 [6]", "value": 50.6, "unit": "µM"}, {"measurement": "IC50", "setting": "MCF7 [2]", "value": "11 to 69", "unit": "µM"}, {"measurement": "IC50", "setting": "SK-OV-3", "value": 5.94, "unit": "µM"}]}
{"smiles": "COc1ccc(P2(=S)Nc3ccc(Cl)cc3N2)cc1", "note": "(stereo not given)", "values": [{"measurement": "IC50", "setting": "MCF7 [2]", "value": "> 400", "unit": "µM"}, {"measurement": "IC50", "setting": "SK-OV-3", "value": "> 400", "unit": "µM"}]}
{"smiles": "S=P1(c2ccccc2)Nc2ccccc2O1", "note": "(stereo not given)", "values": [{"measurement": "IC50", "setting": "WI-38", "value": "> 50", "unit": "µM"}, {"measurement": "Drug metabolism", "setting": "[7]", "value": "Metabolite_Detected"}]}
{"smiles": "S=P1(c2ccccc2)OCc2cccc3cccc(c23)CO1", "values": [{"measurement": "IC50", "setting": "WI-38", "value": 76.2, "unit": "µM"}, {"measurement": "IC50", "setting": "MCF7 [2]", "value": 71.1, "unit": "µM"}, {"measurement": "IC50", "setting": "SK-OV-3", "value": 51.1, "unit": "µM"}]}
{"smiles": "S=P1(c2ccccc2)Oc2ccc(-c3ccccc3)cc2-c2cc(-c3ccccc3)ccc2O1", "values": [{"measurement": "IC50", "setting": "MCF7 [2]", "value": "> 400", "unit": "µM"}, {"measurement": "IC50", "setting": "SK-OV-3", "value": "> 400", "unit": "µM"}]}
{"smiles": "S=P(S)(NCc1ccccc1)c1ccc(Oc2ccccc2)cc1", "note": "(stereo not given)", "values": [{"measurement": "IC50", "setting": "WI-38", "value": 104, "unit": "µM"}, {"measurement": "Papp", "setting": "[8]", "value": 1.9, "unit": "×10⁻⁶ cm/s"}, {"measurement": "IC50", "setting": "SK-OV-3", "value": 47, "unit": "µM"}, {"measurement": "Drug metabolism", "setting": "[7]", "value": "Metabolite_Detected"}]}
{"smiles": "S=P1(c2ccccc2)Oc2ccccc2-c2ccccc2O1", "values": [{"measurement": "IC50", "setting": "WI-38", "value": 400, "unit": "µM"}, {"measurement": "H2S released", "setting": "[1]", "value": "Not Active"}, {"measurement": "Ratio IC50", "setting": "[4]", "value": 3}, {"measurement": "IC50", "setting": "MCF7 [2]", "value": 140, "unit": "µM"}, {"measurement": "IC50", "setting": "SK-OV-3", "value": 103, "unit": "µM"}]}
{"smiles": "S=P1(c2ccc(Oc3ccccc3)cc2)N[C@@H](c2ccccc2)[C@H](c2ccccc2)N1", "values": [{"measurement": "IC50", "setting": "MCF7 [2]", "value": "> 400", "unit": "µM"}, {"measurement": "IC50", "setting": "SK-OV-3", "value": 49, "unit": "µM"}]}
{"smiles": "COc1ccc(P2(=S)Nc3ccccc3CO2)cc1", "note": "(stereo not given)", "values": [{"measurement": "IC50", "setting": "WI-38", "value": 392, "unit": "µM"}, {"measurement": "IC50", "setting": "MCF7 [2]", "value": 200, "unit": "µM"}, {"measurement": "IC50", "setting": "SK-OV-3", "value": 91.4, "unit": "µM"}]}
